Key:
[1] = target: T1, DC-SIGN producing Raji cells (Homo sapiens, UniProt Q9NNX6); assay: Flow cytometry assay of binding and uptake of fluorescent mannosylated probe; type: cell-based; conditions: competitor at 100 mM; Man-Fl-BSA probe
T1 sequence (Q9NNX6 1-404): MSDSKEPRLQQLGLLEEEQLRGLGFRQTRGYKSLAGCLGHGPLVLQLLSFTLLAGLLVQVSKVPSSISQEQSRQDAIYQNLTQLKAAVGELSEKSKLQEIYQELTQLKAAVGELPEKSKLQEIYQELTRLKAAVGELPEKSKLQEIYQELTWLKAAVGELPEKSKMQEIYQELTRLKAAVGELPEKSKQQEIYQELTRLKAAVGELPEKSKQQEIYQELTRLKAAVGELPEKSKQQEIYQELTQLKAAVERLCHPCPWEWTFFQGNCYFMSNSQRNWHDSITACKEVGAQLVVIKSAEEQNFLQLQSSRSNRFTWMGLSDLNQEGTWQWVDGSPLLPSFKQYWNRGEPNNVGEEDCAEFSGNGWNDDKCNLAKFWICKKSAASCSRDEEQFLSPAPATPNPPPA
Procedure, shortened: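 Raji (Burkitt's lymphoma) cells stably transfected with a DC-SIGN expression vector. Surface DC-SIGN was checked with AZND1-PE antibody by microscopy and with DCN46-FITC by flow cytometry. Cells were exposed to fluorescent Man-Fl-BSA with or without test compound; ManNAc (100 mM) served as carbohydrate competitor. Percent inhibition was taken from the geometric mean fluorescence, normalized to cells without inhibitor.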

[2] = target: T2, extracellular domain of DC-SIGN (immobilized tetrameric DC-SIGN) (Homo sapiens, UniProt Q9NNX6); type: binding; conditions: read-out: Kd of probe to immobilized tetrameric DC-SIGN
T2 sequence (Q9NNX6 59-404 limits assumed): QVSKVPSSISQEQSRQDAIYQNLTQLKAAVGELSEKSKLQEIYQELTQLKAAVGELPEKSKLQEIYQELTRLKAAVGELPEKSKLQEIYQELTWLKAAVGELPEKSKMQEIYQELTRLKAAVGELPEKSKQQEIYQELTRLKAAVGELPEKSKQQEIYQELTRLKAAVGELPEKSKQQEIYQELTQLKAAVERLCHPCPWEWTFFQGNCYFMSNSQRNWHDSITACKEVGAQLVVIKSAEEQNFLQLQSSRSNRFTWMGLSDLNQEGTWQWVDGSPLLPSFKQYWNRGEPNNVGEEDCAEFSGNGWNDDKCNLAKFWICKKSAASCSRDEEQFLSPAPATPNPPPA

Row | Compound | probe uptake by DC-SIGN-positive cells [1] | Kd [2] [µM]
1 | CC(=O)N[C@@H]1C(O)O[C@H](CO)[C@@H](O)[C@@H]1O (some centres unmarked) [ManNAc, N-acetylmannosamine] | significant decrease | –
2 | Man-Fl-BSA: fluorescent mannosylated glycoconjugate probe (fluorescein, mannose, BSA) | – | 2000

Source: article PMC3359018 (Chemical science (Royal Society of Chemistry : 2010), 2011)
